IC50, viability and inhibition data for 28 compounds are collected here from ChEMBL document CHEMBL4190359, “Synthesis and Investigation of S-Substituted 2-Mercaptobenzoimidazoles as Inhibitors of Hedgehog Signaling” (ACS Med Chem Lett, 2017).

One may read the IC50 as the concentration needed to halve the response being measured. The term inhibition denotes the share of the control response that was lost under treatment.

Molecules are shown by their SMILES. Active and inactive are the calls of the source. No cut-off for these calls is given here.

The nature of series [1]: Inhibition of Hedgehog signaling in mouse Shh Light2 cells assessed as reduction in purmorphamine-induced Gli mediated transcriptional activity pretreated for 1 hr followed by purmorphamine addition measured after 48 hrs by luciferase reporter gene assay. The series is classed as cell-based.
A short description of series [2]: Cytotoxicity against mouse C3H10T1/2 cells assessed as cell viability by CellTiter-Glo assay. The note with it: read-out: Activity. Also noted: concentration or dose not given beside the values. The format is cell-based, C3H 10T1/2. Background: ATP-based viability assays read luminescence as a measure of living cells.
Series [3] has as its target T1, Alkaline phosphatase, tissue-nonspecific isozyme (Homo sapiens) (UniProt P05186).
T1 sequence (whole entry): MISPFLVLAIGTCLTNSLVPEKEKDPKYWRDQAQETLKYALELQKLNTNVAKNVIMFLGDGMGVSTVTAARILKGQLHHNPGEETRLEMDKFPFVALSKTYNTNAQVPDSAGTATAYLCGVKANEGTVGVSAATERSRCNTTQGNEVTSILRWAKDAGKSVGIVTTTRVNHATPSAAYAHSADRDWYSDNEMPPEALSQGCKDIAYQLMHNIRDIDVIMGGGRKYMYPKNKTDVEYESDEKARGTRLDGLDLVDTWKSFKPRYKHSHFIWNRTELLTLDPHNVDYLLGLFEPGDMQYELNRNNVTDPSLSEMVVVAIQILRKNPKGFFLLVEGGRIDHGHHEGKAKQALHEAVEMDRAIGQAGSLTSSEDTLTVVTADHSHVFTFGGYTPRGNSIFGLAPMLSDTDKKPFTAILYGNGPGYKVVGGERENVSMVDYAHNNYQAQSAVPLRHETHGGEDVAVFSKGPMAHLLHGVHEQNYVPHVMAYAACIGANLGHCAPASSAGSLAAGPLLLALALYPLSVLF
The series is described as follows: Inhibition of recombinant human C-terminal His6-tagged alkaline phosphate activity (Leu18 to Ser502 residues) using CDP-star as substrate pretreated for 30 mins followed by substrate addition measured after 60 mins by luminescence assay.

A short description of series [4]: Cytotoxicity against mouse Shh Light2 cells assessed as cell viability by CellTiter Glo assay. The series is classed as cell-based, Shh Light II. The note with it: read-out: Activity. Also noted: concentration or dose not given beside the values.
A short description of series [5]: (§1) Inhibition of Hedgehog signaling pathway in mouse C3H10T1/2 cells assessed as reduction in purmorphamine-induced increase in alkaline phosphatase level using CDP-star as substrate pretreated for 1 hr followed by purmorphamine addition measured after 5 days by luminescence assay. The series is classed as cell-based. In outline: (§2)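 Osteogenesis assay in multipotent C3H/10T1/2 mesenchymal progenitor cells; differentiation to osteoblasts driven by SMO agonist purmorphamine; read-out is induced alkaline phosphatase expression; IC50 derived from reduction of this signal.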

The species entered for the next series is Mus musculus. The description is as §1. The format is cell-based. In outline: as §2
The species entered for another series is Homo sapiens. The series is described as follows: Inhibition of Hedgehog signaling pathway (unknown origin). As to conditions: concentration not given here.
The test system of the next series is Shh Light II. The series can be described thus: Cytotoxicity against mouse Shh Light2 cells by CellTiter Glo assay. The format is cell-based.
Another series relates to C3H 10T1/2. The series is described as follows: Cytotoxicity against mouse C3H10T1/2 cells by CellTiter-Glo assay. The format is cell-based.
[6] abbreviates: Mus musculus, Shh Light2, read-out: IC50.
Setting [7] is: Mus musculus, C3H 10T1/2, read-out: IC50.

For the compound `Cc1ccccc1OCCSc1nc2ccccc2[nH]1`, the IC50 in [1] (setting [6]) is 6.93 µM; in [5] (setting [7]) it was 4.26 µM. Besides, the viability in [2] and in series [4] was over 80% throughout. Besides, in series [3], the inhibition entry was “inactive”.
For `COc1ccccc1OCCSc1nc2ccccc2[nH]1`, the viability in series [2] is over 80%. Moreover, the inhibition result in series [3] was “inactive”. The IC50 in series [5] (setting [7]) was determined as 2.61 µM.
For the compound `Cc1cccc(SCCSc2nc3ccccc3[nH]2)c1`, the figures for the 50% inhibitory concentration (IC50) in series [1] (setting [6]) and in series [5] (setting [7]) were 3.48 µM and 3.06 µM, respectively. Further, the viability in series [2] and in series [4] was over 80% in each case. Also, the inhibition result in series [3] was “inactive”.
Regarding `Cc1ccc(OCCCSc2nc3ccccc3[nH]2)cc1`, the viability in series [2] was over 80%. Moreover, in [3], the inhibition result was “inactive”. For the same compound, in [5] (setting [7]), the IC50 was 6.29 µM.
As for `Cc1cc(OCCSc2nc3ccccc3[nH]2)ccc1Cl`, the IC50 in series [1] (setting [6]) amounted to 7.89 µM; in series [5] (setting [7]), 2.57 µM. Moreover, the viability in [2] and in series [4] was over 80% throughout. In [3], the inhibition entry was “inactive”.
In the case of `Clc1ccc(SCCCSc2nc3ccccc3[nH]2)cc1`, the values for the IC50 in series [1] (setting [6]) and in series [5] (setting [7]) were over 10 µM and 2.85 µM, respectively. Moreover, the viability in series [2] and in series [4] was over 80% in each case. In addition, in series [3], the inhibition entry was “inactive”.
Consider `Cc1ccc(C)c(OCCSc2nc3ccccc3[nH]2)c1`, for which, in [2], the viability was over 80%. The inhibition entry in series [3] was “inactive”. Also, the IC50 in series [5] (setting [7]) was determined as 6.41 µM.
Regarding `O=[N+]([O-])c1cccc(OCCSc2nc3ccccc3[nH]2)c1`, the IC50 worked out at 6.49 µM in series [1] (setting [6]) and 4.47 µM in [5] (setting [7]). Further, the viability in series [2] and in series [4] was over 80% in each case. Also, the inhibition result in [3] is “inactive”.
`Fc1ccccc1OCCSc1nc2ccccc2[nH]1`: the viability in series [2] was over 80%. In series [3], the inhibition entry is “inactive”. In addition, the half-maximal inhibitory concentration (IC50) in series [5] (setting [7]) turned out to be 2.32 µM.
Turning to `Cc1ccc(OCCSc2nc3ccccc3[nH]2)c([N+](=O)[O-])c1`, in series [2], the viability was over 80%. Moreover, the inhibition entry in series [3] was “inactive”. In [5], the IC50 entry is reported as “Not Active”.
As to `Cc1cccc(OCCCSc2nc3ccccc3[nH]2)c1`, the viability in series [2] was over 80%. Moreover, in [3], the inhibition entry was “inactive”. Further, in series [5], the IC50 result is given as “Not Active”.
For the compound `Cc1cccc(C)c1OCCSc1nc2ccccc2[nH]1`, the figures for the IC50 in series [1] (setting [6]) and in [5] (setting [7]) were 3.16 µM and 1.76 µM, respectively. The viability in [2] and in series [4] was over 80% throughout. Besides, in [3], the inhibition result is “inactive”. Also, in the series filed under Mus musculus, the inhibition result is “Dose-dependent effect”.
Regarding `CCOC(=O)CCCn1c(SCCOc2c(F)cccc2F)nc2ccccc21`, the inhibition in the series listed under Homo sapiens was found to be 12%.
In the case of `Cc1cccc(C)c1OCCCSc1nc2ccccc2[nH]1`, the results for the IC50 in series [1] (setting [6]) and in series [5] (setting [7]) were 4.12 µM and 5.6 µM, respectively. The viability in series [2] and in series [4] was over 80% throughout. For the same compound, the inhibition entry in series [3] is “inactive”.
Turning to `Cc1ccc(C)c(OCCSc2nc3ccccc3[nH]2)c1C`, the viability in series [2] was over 80%. In addition, the inhibition result in series [3] was “inactive”. Further, the IC50 in series [5] (setting [7]) worked out at 2.9 µM.
`Cc1cccc(OCCSc2nc3ccccc3[nH]2)c1`: the IC50 in series [1] (setting [6]) was determined as 5.11 µM; in series [5] (setting [7]), 2.08 µM. In addition, the viability in [2] and in series [4] was over 80% each time. In series [3], the inhibition result was “inactive”.
Regarding `COC(=O)c1cccc(OCCSc2nc3ccccc3[nH]2)c1`, the IC50 result in series [1] and in [5] was “Not Active” in each case. For the same compound, the viability in series [2] and in [4] was over 80% each time. Further, the inhibition result in series [3] is “inactive”.
For `CC(C)c1cccc(OCCSc2nc3ccccc3[nH]2)c1`, in series [2], the viability was over 80%. In series [3], the inhibition entry was “inactive”. Further, the IC50 in series [5] (setting [7]) was determined as 9.17 µM.
Take `c1ccc(-c2ccc(OCCSc3nc4ccccc4[nH]3)cc2)cc1`: the viability in series [2] is over 80%. The inhibition result in [3] is “inactive”. The IC50 result in series [5] is on record as “Not Active”.
For `COc1ccc(SCCSc2nc3ccccc3[nH]2)cc1`, the IC50 in series [1] (setting [6]) was 3.55 µM; in series [5] (setting [7]) it was 5.63 µM. The viability in series [2] and in [4] was over 80% each time. Also, the inhibition entry in series [3] is “inactive”.
With `Clc1cc(Cl)c(SCCSc2nc3ccccc3[nH]2)cc1Cl`, the viability in [2] is over 80%. Further, the inhibition entry in [3] is “inactive”. Moreover, in series [5] (setting [7]), the IC50 was found to be 5.71 µM.
On the same counts, the results for `CC(C)c1ccccc1OCCSc1nc2ccccc2[nH]1` are over 80%, “inactive” and over 10 µM.
Regarding `Oc1ccc(OCCSc2nc3ccccc3[nH]2)cc1`, the IC50 in [1] (setting [6]) was 8.12 µM; in the series with Shh Light II, 7.7 µM; in the series with C3H 10T1/2 it was 7.12 µM; in series [5] (setting [7]), 2.23 µM. Besides, the inhibition entry in series [3] was “inactive”.
As for `Cc1ccc2nc(NCCOc3c(C)cccc3C)sc2c1`, the viability in series [2] is over 80%. In [3], the inhibition entry is “inactive”. Further, the IC50 in [5] (setting [7]) is over 10 µM.
Consider `c1ccc2cc(OCCSc3nc4ccccc4[nH]3)ccc2c1`, for which the IC50 in series [1] (setting [6]) amounted to 7.29 µM; in series [5] (setting [7]), 4.49 µM. For the same compound, the viability in series [2] and in [4] was over 80% throughout. Besides, the inhibition entry in series [3] is “inactive”.
Consider `CS(=O)(=O)c1ccc(C(=O)Nc2ccc(Cl)c(-c3ccccn3)c2)c(Cl)c1` [VISMODEGIB], for which the half-inhibitory concentration (IC50) in series [1] (setting [6]) is 0.98 µM; in series [5] (setting [7]), 0.14 µM. Also, the viability in series [2] and in series [4] was over 80% in each case. In addition, the inhibition entry in series [3] is “inactive”.
Regarding `c1ccc(OCCSc2nc3ccccc3[nH]2)cc1`, the IC50 in [1] (setting [6]) was 8.92 µM; in [5] (setting [7]), 2.22 µM. Moreover, the viability in series [2] and in series [4] was over 80% throughout. For the same compound, the inhibition result in series [3] is “inactive”.
Take `Cc1ccc2nc(NCCOc3ccccc3)sc2c1`: the viability in [2] is over 80%. In [3], the inhibition result was “inactive”. Besides, the IC50 entry in series [5] was “Not Active”.
